High-throughput results: PubChem BioAssay, several laboratories
HIF activator – HIF pathway transcriptional activation | U2OS HRE-luciferase reporter, luminescence; normalized: DMSO 0%, desferrioxamine 100% | activation, % at 7.5 µM (by protocol) | 0.32% of 300,000 active | AID 1910;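 active = mean activation of at least 10% of the iron chelator positive control signal, with at least half of replicates also reaching 10%; inconclusive = mean and replicate majority disagree about reaching 10%; inactive = mean and most replicates under 10%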
Beta apoptosis – beta cell apoptosis inhibition. INS-1E cytokine-induced death, ATP luminescence, 48 h; percent of positive-control rescue, neutral wells zero. protection from apoptosis, % (test concentration not listed). 0.8% of 300,000 active. AID 435005;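 active = Every replicate reaches about 75%, or at least half do and their mean reaches it too, limit read from the data; inconclusive = At least half of replicates reach the limit but their mean does not; inactive = Under half of replicates reach the limit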;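 also: 0% = cytokine-treated negative control wells and 100% = positive control rescue; higher means more ATP so stronger rescue from cytokine killing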
T cruzi inh – blocks replication of Trypanosoma cruzi | T. cruzi beta-gal in NIH3T3, luminescence, 90 h | inhibition, % (test concentration not listed) | 1.4% of 300,000 active | AID 1885;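 active = mean inhibition across valid replicates above about 55%, limit read from the data; inconclusive = mean below that limit but half or more replicates reach it; inactive = mean below it, under half of replicates reach it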;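 also: signal also drops with host cell toxicity which is not excluded here; 0% = plate median of DMSO wells and 100% = zero luminescence signal; higher percent means less beta-gal luminescence so fewer parasites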
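Test system: β-gal T. cruzi (Tulahuen C4) inside NIH/3T3 cells / Quantity: 5,000 cells/well / Measured by: luminescence from GalScreen with 0.05% NP40, read after 60 min / Medium: DMEM plus 2% FBS / Measure: parasite load inhibition, % / Reagent: Tulahuen C4 trypomastigotes, 5000/well / Schedule: co-culture of at least 90 h after 3 h attachment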
Bfl-1 A1 inh – inhibitors of the anti-apoptotic protein A1, read as caspase activation. AID 2462. 0.066% of 330,000 active. caspase activation, % (no concentration beside the values). MEF A1-2A-BIM cells, Caspase-Glo 3/7 luminescence, 3 h; percent of clofoctol response, vehicle zero;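 active = over half of replicate activation scores above 10%, or exactly half above 10 with the replicate mean above 10; inconclusive = replicate mean below 10 yet half the replicates above 10; inactive = over half of replicates below 10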
KLF5 inh – inhibitors of KLF5 expression | DLD-1 KLF5 promoter-luciferase reporter, luminescence | inhibition, % at 5 µM | 0.23% of 290,000 active;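 active = inhibition above a per-plate limit of that plate's mean compound inhibition plus 3 SD, cut at about 60% in these data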;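 also: 0% = DMSO wells and 100% = LY294002 at 200 µM; higher means less KLF5 promoter-driven luciferase light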
Active calls of the source: *; ? = inconclusive; · = no result given. In the library only some 2.3% were active in any assay of this set; here they are far more common.

SMILES | HIF activator | Beta apoptosis | T cruzi inh | Bfl-1 A1 inh | KLF5 inh
Cc1c(C)n(CCCN(C)C)c2ncnc(Nc3ccc(F)cc3)c12 | -9 | -3 | 61* | 1 | -17
Cc1ccccc1NC(=S)NC(NC(=O)COc1ccccc1)C(Cl)(Cl)Cl (stereo unspecified) | 0 | 8 | 9 | 0 | 19
Cc1ccc(C(c2nnnn2C(C)(C)C)N(Cc2ccco2)Cc2cccs2)cc1 (stereo unspecified) | 0 | 7 | 64* | 1 | -9
O=C(Nc1ccn(Cc2c(F)c(F)cc(F)c2F)n1)c1ccc(COc2ccc(Cl)cc2Cl)o1 | -1 | -4 | 51 | -1 | -49
CCc1nn2c(=O)cc(COC(=O)c3ccc(SC)cc3OC)nc2s1 | · | 0 | · | 0 | ·
OC(CNCC1CCCO1)Cn1c2ccc(Cl)cc2c2cc(Cl)ccc21 (stereo unspecified) | 1 | · | 39 | 2 | -22
CC(=O)Nc1ccc(S(=O)(=O)Nc2ccc(S(=O)(=O)Nc3nccs3)cc2)cc1 | 23* | -4 | -10 | 0 | -21
O=C(CNC(=O)c1cccs1)N/N=C/c1c(F)cccc1Cl | 0 | -7 | -2 | 0 | -52
COc1ccc(O)c(/C=N/NC(=O)c2ccc(CSc3nc(C)cc(C)n3)cc2)c1 | 29* | ? | 41 | -1 | 22
CC(=O)c1c(C)[nH]c(C(=O)COC(=O)c2cc(C)oc2C)c1C | · | 9 | · | 2 | ·
O=C(CSc1nnnn1-c1cccc2ccccc12)Nc1ccc(N2CCOCC2)c(Cl)c1 | 0 | 0 | 73* | 0 | -21
CC(=O)c1cc2ccc(O)cc2oc1=O | 0 | -1 | 3 | -3 | -31
Cc1ccc(-n2nc(C)c3c(C)c(CCC(=O)NCC4CCCO4)c(=O)n(C)c32)cc1 (stereo unspecified) | 0 | 6 | 63* | 1 | -18
Cc1nn(Cc2ccccc2)c(C)c1C(=O)N1CCN(S(=O)(=O)/C=C/c2ccccc2)CC1 | · | 4 | · | 1 | ·
C/C(=N/NC(=O)c1ccncc1)c1ccccc1 | 0 | · | -4 | -3 | -19
O=C(CCc1ccccc1)NC(c1cccs1)c1cc(Cl)c2cccnc2c1O (stereo unspecified) | 102* | · | 66* | · | -14
COc1cccc(CN(C(=O)Cc2c[nH]c3ccccc23)C(C(=O)NC2CCCCC2)c2cccs2)c1 (stereo unspecified) | -1 | 15 | 55* | 1 | -15
Cc1ccnc2c1ccc1c(C)ccnc12 | · | 102* | · | -1 | ·
Cc1cc(C)cc(N=c2c([N+](=O)[O-])nn(-c3ccc(Cl)cc3)n2O)c1 | 0 | -9 | 59* | 1 | 18
CN(C)c1cc[n+](CC(=O)c2ccc(-c3ccccc3)cc2)cc1 | 0 | 106* | 56* | 0 | 9
COc1ccc(Nc2nc(-c3c(C)nc4ncccn34)cs2)cc1 | · | · | · | · | 84*
COc1cccc(C(=O)NCC(=O)OCC(=O)NC2CCCCC2)c1 | · | 1 | · | 0 | ·
NCc1ccccc1 | · | -9 | · | 0 | ·
Cc1nn(Cc2cccc(F)c2)c(C)c1NC(=O)c1ccc(COc2ccccc2Cl)cc1 | -1 | 16 | 57* | 0 | -32
Cc1nn(Cc2ccc(Cl)cc2Cl)c(C)c1NC(=O)c1nn(C)cc1Cl | 1 | -6 | -19 | 0 | -28
SMILES | HIF activator | Beta apoptosis | T cruzi inh | Bfl-1 A1 inh | KLF5 inh
C/C(=N\NC(=O)c1cc2ccccc2cc1O)c1cc2ccccc2o1 | 1 | 16 | -2 | -1 | -30
COC(=O)c1c(NC(=O)c2ccccc2OC)sc(C(=O)N2CCOCC2)c1C | 0 | 6 | -1 | 0 | 6
O=S(=O)(c1ccc2c(c1)OCCO2)N1CCN(c2ncnc3sccc23)CC1 | 0 | 81* | -65 | 0 | 11
CCOC(=O)C1CCN(C(=O)C(=O)c2cn(CC(=O)N3CCCCCC3)c3ccccc23)CC1 | 0 | 7 | 62* | -1 | -33
CCOc1cc(/C=C(/C#N)c2nc3ccccc3[nH]2)ccc1Oc1ccc([N+](=O)[O-])cn1 | 2 | 24 | 36 | 0 | -36
N#CCCN(NC1=NS(=O)(=O)c2ccccc21)C(=O)c1ccccc1Br | 1 | · | -12 | 0 | -10
CN(C)CCCN(C(=O)c1ccco1)c1nc(-c2ccc(Cl)cc2)cs1 | 1 | 1 | 57* | 0 | -30
O=[N+]([O-])c1ccc(Nc2c3ccccc3nc3ccccc23)cc1 | -1 | · | 3 | · | 2
CCc1ccc(N/C(SCc2cccc(F)c2)=C(/C#N)C(=O)NCc2ccco2)cc1 | 0 | 26 | 57* | 0 | 14
CCOC(=O)C1CCCN(CC(=O)N(C)c2c(N)n(Cc3ccccc3)c(=O)[nH]c2=O)C1 (stereo unspecified) | · | 3 | · | 1 | ·
